We go through five molecules from publication PMC8105262 (Molecular imaging and biology, 2020).

The Ki is a measure of affinity in units of concentration, obtained from inhibition or displacement. As usually defined, the Kd is a measure of binding affinity in units of concentration.

For data set [1], the target named is SV2A. The settings on record: [^3H]UCB-J competitive binding, rat whole brain; cited from earlier work.
Data set [2] deals with SV2A binding in the hippocampus. Particulars: APP/PS1 mice vs WT, [^11C]UCB-J PET; cited from earlier work.
In data set [3] the target is T1, SV2A (Mus musculus, UniProt Q9JIS5). It counts as binding. A digest of the protocol:
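Mouse brain homogenate in 50 mM Tris-HCl with 2 mM MgCl2, pH 7.4, at 0.01 mg protein per well. Unlabelled ligand added from standard solutions of 0.1–50,000 nM, plus radioligand (~0.074 MBq, 2.3 nM). Shaken at 37 °C for 30 min, filters washed twice with buffer, then gamma counted. Binding expressed as pmol/mg protein. Nonspecific binding defined with 0.05 mM unlabelled ligand. Specific binding plotted against log total (hot + cold) ligand concentration.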

Data set [4] concerns the target T1, SV2A. Briefly: Dynamic small animal PET imaging of mouse brain with [^18F]SynVesT-1. Type of data set: in vivo. The essentials: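 Female WT (C57BL/6J) and APP/PS1 mice, 88 ± 4 weeks, n = 3 each, under 1.5–2.5% isoflurane on a heating pad. Radiotracer given as an i.v. lateral tail-vein bolus (10.28 ± 3.74 MBq in 0.1 mL). Baseline emission data acquired 0–90 min p.i. on small-animal PET/CT. OSEM3D/MAP reconstruction with decay, attenuation, scatter, normalization and randoms corrections. Images co-registered to mouse brain atlas space for regional time-activity curves.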

Data set [5] addresses T1, SV2A. Type of data set: binding. This is another data set of the same source.
The target of data set [6] is SV2A. The settings on record: rat brain homogenate; cited from earlier work.
[7] abbreviates: rodent brain, from time-activity curves.

Read-outs that look alike come from different tables or passages of the source.

T1 sequence (Q9JIS5 whole entry): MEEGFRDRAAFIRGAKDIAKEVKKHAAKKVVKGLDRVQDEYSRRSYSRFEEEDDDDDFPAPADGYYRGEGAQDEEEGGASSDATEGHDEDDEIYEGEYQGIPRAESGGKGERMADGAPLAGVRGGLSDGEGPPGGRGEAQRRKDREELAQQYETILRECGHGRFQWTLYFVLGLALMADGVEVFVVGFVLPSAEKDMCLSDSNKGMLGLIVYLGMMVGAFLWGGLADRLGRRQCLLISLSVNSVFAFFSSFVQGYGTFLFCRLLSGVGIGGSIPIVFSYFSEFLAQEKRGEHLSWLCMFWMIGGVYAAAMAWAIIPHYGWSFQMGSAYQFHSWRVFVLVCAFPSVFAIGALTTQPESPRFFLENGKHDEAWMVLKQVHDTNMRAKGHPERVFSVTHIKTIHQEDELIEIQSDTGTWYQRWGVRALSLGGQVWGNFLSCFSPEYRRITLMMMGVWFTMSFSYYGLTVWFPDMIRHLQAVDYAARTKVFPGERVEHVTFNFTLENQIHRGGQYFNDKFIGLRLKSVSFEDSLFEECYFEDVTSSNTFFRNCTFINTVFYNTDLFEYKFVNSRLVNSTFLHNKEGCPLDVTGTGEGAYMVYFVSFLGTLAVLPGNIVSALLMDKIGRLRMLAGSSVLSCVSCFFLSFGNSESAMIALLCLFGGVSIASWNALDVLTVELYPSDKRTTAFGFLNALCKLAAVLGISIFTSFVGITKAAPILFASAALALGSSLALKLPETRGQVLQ

Turning to `Cc1cnccc1CN1C[C@@H](c2cc(F)cc(F)c2)CC1=O` [SynVesT-1], at SV2A [1], the Ki was 2.2 nM.

With `CN1CCN(CCOc2cc(OC3CCOCC3)c3c(Nc4c(Cl)ccc5c4OCO5)ncnc3c2)CC1` [saracatinib], the “Effect of treatment on decreased hippocampal SV2A binding” value in data set [2] is given as “restored to the same level as the WT mice”.

With `Cc1cnccc1CN1C[C@@H](c2cc(F)cc([18F])c2)CC1=O` [[^18F]SynVesT-1, (R)-4-(3-Fluoro-5-(fluoro-^18F)phenyl)-1-((3-methylpyridin-4-yl)methyl)pyrrolidin-2-one], the Bmax at SV2A [3] (mouse brain homogenate) was 4.54 pmol/mg protein; at SV2A [5] (WT mouse brain sections), 1.8 ± 0.1 pmol/mg of brain tissue; on SV2A [5] (WT mouse brain sections, assuming 10% of brain tissue is protein), 18 ± 1 pmol/mg protein. The “Bmax (range over homologous competitive and autoradiographic saturation assays)” value at SV2A [3] (rodent brain tissue) is recorded as 4.5–18 pmol/mg protein. Further, the “Time of peak of brain time-activity curves” value on SV2A [4] (WT and APP/PS1 mice, i.v. bolus, 0–90 min scan) was at most 20 min p.i. Moreover, the BBB penetration entry at SV2A [4] (setting [7]) was “efficient BBB penetration”. Further, the “Binding kinetics in brain” value on SV2A [4] (setting [7]) is reported as “reversible binding kinetics”. The “Radioligand concentration at which total binding appeared to saturate” value at SV2A [5] (mouse brain sections) is “above 25 nM”.

For `Cc1cnccc1CN1C[C@@H](c2cc(F)c(F)c(F)c2)CC1=O` [UCB-J], the Kd at SV2A [6] is 2.6 ± 0.25 nM.

With `Cc1cnccc1CN1C[C@@H](c2cc(F)cc(F)c2)CC1=O` [[^18F]SynVesT-1, (R)-4-(3-Fluoro-5-(fluoro-^18F)phenyl)-1-((3-methylpyridin-4-yl)methyl)pyrrolidin-2-one], the Kd on SV2A [3] (mouse brain homogenate, 37 °C, 30 min, Kd=Ki=IC50−[radioligand]) stood at 19.6 ± 1.38 nM; on SV2A [5] (WT mouse brain sections, nonspecific binding with 1 mM levetiracetam), 9.8 ± 1.7 nM.
